Measured values from ChEMBL document CHEMBL1135994, “Potent, novel in vitro inhibitors of the Pseudomonas aeruginosa deacetylase LpxC” (J Med Chem, 2002).

target: T1, UDP-3-O-acyl-N-acetylglucosamine deacetylase (Pseudomonas aeruginosa (strain ATCC 15692 / PAO1 / 1C / PRS 101 / LMG12228), UniProt P47205); test: Inhibition of Pseudomonas aeruginosa UDP-3-O-acyl-N-acetylglucosamine Deacetylase (LpxC) in vitro.
T1 sequence (P47205 whole entry): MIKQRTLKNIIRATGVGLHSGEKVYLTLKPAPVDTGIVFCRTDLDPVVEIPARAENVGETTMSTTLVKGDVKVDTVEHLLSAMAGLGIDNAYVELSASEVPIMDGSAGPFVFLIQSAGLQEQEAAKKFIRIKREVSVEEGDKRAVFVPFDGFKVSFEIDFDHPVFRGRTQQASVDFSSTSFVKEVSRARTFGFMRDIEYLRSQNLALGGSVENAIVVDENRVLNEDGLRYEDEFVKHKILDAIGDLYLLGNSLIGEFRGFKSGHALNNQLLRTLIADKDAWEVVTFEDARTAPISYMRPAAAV
How it was run: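 Purified recombinant P. aeruginosa LpxC (IPTG-induced, zinc-reconstituted) at 2 nM incubated with 150 nM [3H-acetyl]-UDP-3-O-(R-3-hydroxydecanoyl)-GlcNAc for 90 min at room temperature (22 °C). Buffer is sodium phosphate pH 7.5 with 1 mg/mL BSA. Stopped with activated charcoal suspension. Released [3H]-acetate in the clarified supernatant counted by scintillation. 5 mM EDTA controls define nonspecific tritium release. IC50 determined.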

IC50 [µM]	SMILES
3.3	C=CCc1c(C)c(C2=NC(C(=O)NO)CO2)cc(F)c1OC (stereo not drawn)
0.56	O=C(NO)C1COC(c2ccc(COc3cccc([N+](=O)[O-])c3)cc2)=N1 (stereo not drawn)
31.2	O=C(NO)C1CCOC(c2cc3cc(F)ccc3[nH]2)=N1 (stereo not drawn)
0.96	CCCc1cc(C2=NC(C(=O)NO)CO2)ccc1F (stereo not drawn)
2.5	O=C(NO)C1COC(c2cccc(C(F)(F)F)c2)=N1 (stereo not drawn)
5.4	O=C(NO)C1COC(c2ccc([N+](=O)[O-])cc2)=N1 (stereo not drawn)
38.5	Cc1ccc(C2=NC(C(=O)NO)CS2)cc1 (stereo not drawn)
0.16	COc1ccc(C2=NC(C(=O)NO)CO2)cc1OC(F)(F)F (stereo not drawn)
> 30	O=C(NO)C1COC(c2ccc(O)cc2)=N1 (stereo not drawn)
7.8	O=C(NO)C1COC(c2ccc(C(F)(F)F)cc2)=N1 (stereo not drawn)
18	CC(=O)c1ccc(C2=NC(C(=O)NO)CO2)cc1 (stereo not drawn)
1.3	O=C(NO)C1COC(c2ccc(F)c(C(F)(F)F)c2)=N1 (stereo not drawn)
5.5	O=C(NO)C1COC(c2ccc(I)cc2)=N1 (stereo not drawn)
46	CCOc1cc(C(=O)NC(CO)C(=O)NO)ccc1F (stereo not drawn)
9.6	O=C(NO)C1COC(c2ccc(OCc3ccccc3C(F)(F)F)c(F)c2)=N1 (stereo not drawn)
5.5	O=C(NO)C1COC(c2[nH]nc3ccccc23)=N1 (stereo not drawn)
0.25	O=C(NO)C1COC(c2ccc(OCc3cccc(F)c3)c(OC(F)(F)F)c2)=N1 (stereo not drawn)
6	O=C(NO)C1COC(c2ccc(F)cc2)=N1 (stereo not drawn)
> 10	O=C(NO)C1COC(c2ccccc2OC(F)(F)F)=N1 (stereo not drawn)
0.35	C=CCCOc1ccc(C2=NC(C(=O)NO)CO2)cc1OC(F)(F)F (stereo not drawn)
1.4	C=CCOc1ccc(C2=NC(C(=O)NO)CO2)cc1F (stereo not drawn)

IC50 [µM]	SMILES
25	O=C(NO)C1COC(c2cc(F)cc(C(F)(F)F)c2)=N1 (stereo not drawn)
6	O=C(NO)C1COC(c2cccc(OC(F)(F)F)c2)=N1 (stereo not drawn)
2.2	C=CCOc1ccc(C2=NC(C(=O)NO)CO2)cc1C(F)(F)F (stereo not drawn)
0.28	CCCc1ccc(-c2ccc(C3=NC(C(=O)NO)CO3)cc2)cc1 (stereo not drawn)
2.7	O=C(NO)C1COC(c2ccc(Br)cc2)=N1 (stereo not drawn)
1	CCOc1cc(C2=NC(C(=O)NO)CO2)ccc1F (stereo not drawn)
1.6	O=C(NO)C1COC(c2cc3cc(F)ccc3[nH]2)=N1 (stereo not drawn)
13	O=C(NC(CO)C(=O)NO)c1n[nH]c2ccccc12 (stereo not drawn)
> 50	O=C(NC(CO)C(=O)NO)c1ccc(F)cc1 (stereo not drawn)
> 50	Cc1ccc(C2=NC(C(=O)NO)CCO2)cc1 (stereo not drawn)
21.7	O=C(NO)C1CSC(c2ccc(OC(F)(F)F)cc2)=N1 (stereo not drawn)
> 30	Cc1c(C2=NC(C(=O)NO)CO2)cnn1-c1ccccc1 (stereo not drawn)
17.8	CCCc1cc(C2=NC(C(=O)NO)CS2)cc(OC(F)(F)F)c1OC (stereo not drawn)
5	O=C(NO)C1COC(c2ccc(OC(F)(F)F)cc2)=N1 (stereo not drawn)
7.3	CCCCc1ccc(C2=NC(C(=O)NO)CO2)cc1 (stereo not drawn)
> 30	CC(=O)Nc1ccc(C2=NC(C(=O)NO)CO2)cc1 (stereo not drawn)
0.3	O=C(NO)C1COC(c2[nH]c3ccc(F)cc3c2Cl)=N1 (stereo not drawn)
1.2	Cc1cc(C2=NC(C(=O)NO)CO2)ccc1F (stereo not drawn)
9	COc1c(F)cc(C2=NC(C(=O)NO)CO2)cc1Br (stereo not drawn)
1	O=C(NO)C1COC(c2ccc(OCc3cccc([N+](=O)[O-])c3)cc2)=N1 (stereo not drawn)
58.7	C=CCCOc1ccc(C2=NC(C(=O)NO)CS2)cc1 (stereo not drawn)

IC50 [µM]	SMILES
3.9	C=CCCOc1ccc(C(=O)NC(CO)C(=O)NO)cc1 (stereo not drawn)
5.6	C=CCCOc1ccc(C2=NC(C(=O)NO)CO2)cc1 (stereo not drawn)
> 50	CCCc1cc(C(=O)NC(CO)C(=O)NO)cc(OC(F)(F)F)c1OC (stereo not drawn)
7.5	C=CCOc1ccc(C(=O)NC(CO)C(=O)NO)cc1OC(F)(F)F (stereo not drawn)
0.12	C=CCOc1ccc(C2=NC(C(=O)NO)CO2)cc1OC(F)(F)F (stereo not drawn)
12	CCCCn1nc2ccccc2c1C1=NC(C(=O)NO)CO1 (stereo not drawn)
> 50	Cc1ccc(C(=O)NC(CO)C(=O)NO)cc1 (stereo not drawn)
10	CCCCn1nc(C2=NC(C(=O)NO)CO2)c2ccccc21 (stereo not drawn)
20	Cc1ccc(C2=NC(C(=O)NO)CO2)cc1 (stereo not drawn)
21.2	O=C(NO)C1CCOC(c2ccc(F)c(C(F)(F)F)c2)=N1 (stereo not drawn)
62.5	O=C(NO)C1CSC(c2ccc(F)cc2)=N1 (stereo not drawn)
30	O=C(NO)C1COC(c2ccc(OC(F)(F)F)c(Cl)c2)=N1 (stereo not drawn)
4.9	CN(C)c1ccc(C2=NC(C(=O)NO)CO2)cc1 (stereo not drawn)
> 60	Cc1c(C2=NC(C(=O)NO)CS2)cnn1-c1ccccc1 (stereo not drawn)
0.5	CCCc1cc(C2=NC(C(=O)NO)CO2)cc(OC(F)(F)F)c1OC (stereo not drawn)
0.19	CC(C)=CCOc1ccc(C2=NC(C(=O)NO)CO2)cc1OC(F)(F)F (stereo not drawn)
> 30	O=C(NO)C1COC(c2cnn(-c3ccccc3)c2C(F)(F)F)=N1 (stereo not drawn)
> 30	CCCCCCCOc1ccc(C2=NC(C(=O)NO)CO2)cc1 (stereo not drawn)
4.9	O=C(NO)C1COC(c2ccc(F)c(Br)c2)=N1 (stereo not drawn)
0.84	O=C(NO)C1COC(c2ccc(OCc3cccc(C(F)(F)F)c3)c(F)c2)=N1 (stereo not drawn)

SMILES	IC50 [µM]
O=C(NO)C1COC(c2ccc(C(F)(F)F)nc2)=N1 (stereo not drawn)	10
